Compounds with a hit are over-represented: about 4.9% of the library has one in this group of screens.
STAT3 blocker: STAT3 signaling inhibition | AID 862 | 190,000 tested, 0.89% active | U3A cells, IL-6 STAT3-luciferase reporter, luminescence; host cell line lacks STAT1 | inhibition, % at 5.5 µM;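 active means inhibition above the mean inhibition across all screened compounds plus 3 SD, cut at about 44% in these data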
STAT3 act-1: increases IL-6 driven STAT3 reporter signal; U3A cells, IL-6 STAT3-luciferase reporter, luminescence; 100% = signal with IL-6 EC80 alone; activation (% of control), % at 5.6 µM; 190,000 tested, 0.91% active; AID 871;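 active means activation above the screen-wide mean of compound activation plus 3 SD, cut at about 130% in these data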
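System – human U3A cells carrying STAT3-luciferase construct · Probe or stimulus – Interleukin-6, 33 ng/mL · Schedule – compound 1 h, then IL-6 6 h at 37 °C · Signal – luminescence from STAT3-driven luciferase reporter · Evaluation – percent of IL-6-only median luminescence · Benchmarks – IL-6-only high control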
STAT1 inh: inhibitors of IFN-gamma induced STAT1 signaling | inhibition, % at 5.5 µM | AID 920 | 200,000 tested, 0.35% active | NIH 3T3 STAT1-luciferase reporter, luminescence;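 active means inhibition above a set limit, the mean inhibition across all tested compounds plus 3 SD, cut at about 34% in these data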
APP 5'UTR act: activates APP 5'UTR luciferase reporter; SH-SY5Y APP 5'UTR luciferase reporter, luminescence; zero percent = DMSO vehicle wells; activation, % at 2 µM; 190,000 tested, 1% active;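 active means activation above a set limit, based on mean plus 3 SD of controls, cut at about 140% in these data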
NF-kB expr up: compounds increasing NF-kB expression in human neuronal cells; AID 1239; 190,000 tested, 1.6% active; NF-kB reporter expression; hits give high values; fold change at 12.5 µM; in the data active means fold change above about 3.3
STAT1 act-1: activators of IFN-gamma induced STAT1 signaling | NIH 3T3 STAT1-luciferase reporter, luminescence; 100% = IFN-gamma alone, no compound | activation (% of control), % at 5.5 µM | 200,000 tested, 2.6% active | AID 932;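 active means activation above the screen-wide mean activation plus 3 SD, cut at about 130% in these data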
STAT3 act-2: STAT3 activation, confirmation assay; shares compounds with STAT3 act-1; U3A STAT3-luciferase reporter, IL-6 potentiation, luminescence; U3A cells lack STAT1; 100 means same as IL-6 alone; potentiation (% of control), % at 5.7 µM; 1,200 tested, 64% active; AID 1267;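 active means percent activation of the STAT3 luciferase reporter above a set limit taken from the earlier primary screen, cut at about 130% in these data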
NFkB act STAT3ct: activates NF-kappaB, counter-screen to STAT3 activators. shares compounds with STAT3 act-1. human cells, NF-kappaB reporter activation. activation (% of control), % at 5.7 µM. 1,200 tested, 11% active. AID 1309; in the data active means activation above about 120%;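 further: reporter induced by TNF-alpha stimulation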
STAT1 act-2: STAT1 activation in STAT3 activator counter-screen. activation (% of control), % at 5.7 µM. NIH 3T3 STAT1-luciferase reporter, IFN-gamma, luminescence. 1,200 tested, 13% active. shares compounds with STAT3 act-1. AID 1318;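 active means activation above the solvent-only control well mean plus 3 SD, set per screening run, cut at about 120% in these data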
Each line names hits and unclear results; the compound was inactive in the other large screens (follow-up assays come after a bar, where shown).

NNc1nc2c(Cl)ccc(Cl)c2s1	STAT3 act-1 146 | STAT3 act-2 inactive | NFkB act STAT3ct inactive | STAT1 act-2 inactive
NS(=O)(=O)c1ccc(CCNc2nc3c(-c4cccc(F)c4)nnn3c3ccccc23)cc1	STAT3 act-1 137 | STAT3 act-2 144 | NFkB act STAT3ct inactive | STAT1 act-2 inactive
O=C(Cn1nnc(-c2ccccc2NC(=O)c2ccccc2F)n1)NC1CCCC1	none
COc1ccc(C(=O)NCCSCc2ccccc2C)cc1	none
NC(=O)c1cc2ccccc2o/c1=N\NC(=O)c1ccncc1	none
CCOC(=O)c1sc(NC(=O)CSc2nc(-c3ccco3)cc(C(F)(F)F)n2)c(C(=O)OC(C)C)c1C	none (no result: NF-kB expr up)
CCCC(=O)Nc1nc(C)c(-c2csc(Nc3ccccc3C)n2)s1	none
Cc1nn(-c2ccccc2)c2sc(C(=O)N3CCOCC3)cc12	STAT3 act-1 177 | STAT3 act-2 189 | NFkB act STAT3ct 129 | STAT1 act-2 135
C/C(=N\NS(=O)(=O)c1ccc(C)c([N+](=O)[O-])c1)c1cc2ccccc2o1	none (no result: APP 5'UTR act)
COC(=O)c1ccc(NC(=O)C(=O)N2CCN(C(=S)NCCc3ccccc3)CC2)cc1	none
Cc1cc(C)n(-c2nnc3n2N=C(c2c[nH]c4ccccc24)CS3)n1	STAT3 act-1 157.6 (no result: APP 5'UTR act) | STAT3 act-2 154.0 | NFkB act STAT3ct inactive | STAT1 act-2 inactive
CC1(C)CC(NC(=O)c2sc3cc(Cl)ccc3c2Cl)CC(C)(C)N1	none
O=C(/C=C/c1ccccc1)Nc1cc(C(=O)O)cc(C(=O)O)c1	none
O=C(NCc1ccccn1)Nc1cccc(NC(=O)NCc2ccccn2)c1	none
C=CCn1c(SCC(=O)Nc2cccnc2Cl)nnc1-c1ccccc1F	none
Fc1ccc(/C=C\c2nccc3c2[nH]c2ccccc23)cc1	STAT3 act-1 137.5 | STAT3 act-2 148.2 | NFkB act STAT3ct inactive | STAT1 act-2 inactive
C#CCNC(=O)C1=C[C@H](c2csc3ccccc23)C[C@H](OCCCCO)O1	none (no result: STAT3 blocker, STAT3 act-1)
Cc1nc(C)c(CC(=O)N2CCc3c([nH]c4ccccc34)C2c2ccccn2)s1 (stereo unspecified)	none (no result: NF-kB expr up)
CCN(CC)CCNC(=O)c1cn(-c2ccccc2)nc1-c1cccs1	none
CCOC(=O)c1c(C)[nH]c(C(=O)OCC(=O)Nc2cc(Cl)ccc2OC)c1C	STAT3 act-1 147.7 | STAT3 act-2 inactive | NFkB act STAT3ct inactive | STAT1 act-2 inactive
COc1cc(/C=C(\C#N)C(=O)NC2CCCCC2)ccc1OCc1ccc(C(=O)O)cc1	none
CNc1nc(Nc2ccc(Br)cc2)nc(N)c1[N+](=O)[O-]	none
O=C(Nc1ccccc1)Nc1cccc2cccnc12	STAT3 act-1 149.7 | STAT3 act-2 147.3 | NFkB act STAT3ct 136.2 | STAT1 act-2 151.8
CCOC(=O)Cc1nnc(NC(=O)C(CC)Sc2nnc3c4ccccc4n(C)c3n2)s1 (stereo unspecified)	STAT3 act-1 136.8 | STAT3 act-2 158.3 | NFkB act STAT3ct inactive | STAT1 act-2 inactive
C/C(=N\Nc1nc2c(s1)CCCC2)c1ccc(Cl)cc1	STAT3 act-1 158.5 | STAT3 act-2 inactive | NFkB act STAT3ct 121.8 | STAT1 act-2 inactive
CC1(C)CC(=O)C(c2c[nH]c3ccccc23)C(=O)C1	STAT3 act-1 152.2 | STAT3 act-2 163.4 | NFkB act STAT3ct inactive | STAT1 act-2 inactive
CC1CCN(S(=O)(=O)c2ccc3c(c2)C(=NO)c2cc(S(=O)(=O)N4CCC(C)CC4)ccc2-3)CC1	STAT3 act-1 136 | STAT3 act-2 inactive | NFkB act STAT3ct 131 | STAT1 act-2 inactive
Cc1ccc(-c2nnn(CC(=O)N(c3ccccc3F)C(C(=O)NCC3CCCO3)c3c[nH]c4ccccc34)n2)cc1 (stereo unspecified)	STAT3 act-1 145 | STAT3 act-2 inactive | NFkB act STAT3ct inactive | STAT1 act-2 inactive
Cc1ccc2cccc(NC(=S)NC(=O)c3c(Br)cnn3C)c2n1	STAT3 act-1 138.6 | STAT3 act-2 inactive | NFkB act STAT3ct inactive | STAT1 act-2 inactive
CSc1nc(O)c(/C=C2\C=Nc3ccccc32)[nH]1	STAT3 act-1 138 | STAT3 act-2 146 | NFkB act STAT3ct inactive | STAT1 act-2 123
Cc1ccc(S(=O)(=O)c2c(C)nn(C(C)(C)C)c2OC(=O)c2cccs2)cc1	STAT3 act-1 137.2 | STAT3 act-2 inactive | NFkB act STAT3ct inactive | STAT1 act-2 inactive
O=C(NCCC(=O)N1CCN(c2ncccn2)CC1)c1ccccc1Cl	none (no result: APP 5'UTR act)
N/C(=N\OCc1ccc([N+](=O)[O-])cc1)c1ccncc1	none
Cn1c(O)c(N=Nc2nc(-c3ccccc3)cs2)c2ccccc21	STAT3 act-1 146.8 | STAT3 act-2 158.7 | NFkB act STAT3ct inactive | STAT1 act-2 inactive
Cn1c(=O)c2c(ncn2CC(=O)N/N=C/c2ccc(Br)s2)n(C)c1=O	none
CCN(CC)P(=O)(Nc1ccc(C)cc1Br)c1ccc(N(C)C)cc1NC(=O)c1ccco1 (stereo unspecified)	STAT3 act-1 150 | STAT3 act-2 144 | NFkB act STAT3ct inactive | STAT1 act-2 inactive
O=C(CSC1=NCCS1)Nc1ccc(F)cc1	none
Clc1ccc(/C=N/Nc2nnc(Cl)c3ccccc23)cc1	STAT3 act-1 146 | STAT3 act-2 160 | NFkB act STAT3ct 127 | STAT1 act-2 164
CCC(C)NC(=O)COC(=O)c1ccc(Cl)cc1O (stereo unspecified)	none
Oc1ccc(Br)cc1-c1cc(-c2ccccc2)n[nH]1	STAT3 act-1 141.1 | STAT3 act-2 inactive | NFkB act STAT3ct inactive | STAT1 act-2 inactive
COCc1cc(C)nc(SCc2nc3ccccc3c(=O)[nH]2)c1C#N	none
Cc1cccc(/C=N\NC(=O)c2sccc2-n2cccc2)c1	none
c1ccc(-c2nccc(-c3ccco3)n2)nc1	none
CN(C)C(CN1C(=O)C2CC=CCC2C1=O)c1cn(C)c2ccccc12 (stereo unspecified)	STAT3 act-1 153.1 | STAT3 act-2 149.2 | NFkB act STAT3ct inactive | STAT1 act-2 inactive
COc1ccc(Cl)cc1NC(=O)CN(C)CC(=O)NC(C)c1ccccc1 (stereo unspecified)	none
CC(/C=N/NC(=O)c1cc(-c2cccnc2)nc2c1c(C)nn2-c1ccccc1)=C\c1ccccc1	none
